Data reported in ChEMBL document CHEMBL4229342, “Synthesis of novel proxyphylline derivatives with dual Anti-Candida albicans and anticancer activity” (Eur J Med Chem, 2018).

Each compound was assayed on MCF7 (assay: Antiproliferative activity against human MCF7 cells assessed as cell viability at 25 uM after 72 hrs by MTT assay). Details: MCF7, 72 h, read-out: Activity.
Assay type: functional
Outline: (§1)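 MTT viability assay in CCRF-CEM and MCF-7 cells after 72 h exposure at 25, 50, 100 and 200 µM. Results are relative to control cells without inhibitor in 0.5% DMSO. Done in triplicate; values are means ± SD of three independent experiments.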
Compound `Cc1ccc(C(=O)CC(=O)OC(C)Cn2cnc3c2c(=O)n(C)c(=O)n3C)cc1` (configuration not stated) has a viability at 25 µM of 89%.

These compounds were tested on Candida albicans (assay: Growth inhibition of Candida albicans ATCC 90028 at 0.0625 ug/ml incubated for 18 hrs at 35 degC by broth microdilution method relative to control). Details: ATCC 90028, 18 h, read-out: GI.
Assay type: functional
Compound `Cc1ccc(C(=O)CC(=O)OC(C)Cn2cnc3c2c(=O)n(C)c(=O)n3C)cc1` (configuration not stated) has an inhibition of growth at 0.0625 µg/mL of 99.8%.

These compounds were tested on Candida albicans (assay: Growth inhibition of Candida albicans ATCC 90028 at 2 ug/ml incubated for 18 hrs at 35 degC by broth microdilution method relative to control). Details: ATCC 90028, 18 h, read-out: GI.
Assay type: functional
`Cc1ccc(C(=O)CC(=O)OC(C)Cn2cnc3c2c(=O)n(C)c(=O)n3C)cc1` (configuration not stated) gave an inhibition of growth at 2 µg/mL of 100%.

The compounds below were run on Candida albicans (assay: Growth inhibition of Candida albicans ATCC 90028 at 2 ug/ml incubated for 4 hrs at 35 degC by broth microdilution method relative to control). Details: ATCC 90028, 4 h, read-out: GI.
Assay type: functional
`Cc1ccc(C(=O)CC(=O)OC(C)Cn2cnc3c2c(=O)n(C)c(=O)n3C)cc1` (configuration not stated) was tested, and the inhibition of growth at 2 µg/mL was 99.2%.

The compounds below were run on Candida albicans (assay: Growth inhibition of Candida albicans ATCC 90028 at 1 ug/ml incubated for 4 hrs at 35 degC by broth microdilution method relative to control). Details: ATCC 90028, 4 h, read-out: GI.
Assay type: functional
`Cc1ccc(C(=O)CC(=O)OC(C)Cn2cnc3c2c(=O)n(C)c(=O)n3C)cc1` (configuration not stated) gave an inhibition of growth at 1 µg/mL of 99.2%.

These compounds were tested on Candida albicans (assay: Growth inhibition of Candida albicans ATCC 90028 at 0.25 ug/ml incubated for 4 hrs at 35 degC by broth microdilution method relative to control). Details: ATCC 90028, 4 h, read-out: GI.
Assay type: functional
`Cc1ccc(C(=O)CC(=O)OC(C)Cn2cnc3c2c(=O)n(C)c(=O)n3C)cc1` (configuration not stated) was tested, and the inhibition of growth at 0.25 µg/mL was 99.2%.

Each compound was assayed on CCRF-CEM (assay: Antiproliferative activity against human CCRF-CEM cells assessed as cell viability at 50 uM after 72 hrs by MTT assay). Details: read-out: Activity.
Assay type: functional
Outline: as §1
Work on `Cc1ccc(C(=O)CC(=O)OC(C)Cn2cnc3c2c(=O)n(C)c(=O)n3C)cc1` (configuration not stated) yielded a viability at 50 µM of 74.2%.

Each compound was assayed on MCF7 (assay: Antiproliferative activity against human MCF7 cells assessed as cell viability at 200 uM after 72 hrs by MTT assay). Details: MCF7, 72 h, read-out: Activity.
Assay type: functional
Outline: as §1
With `Cc1ccc(C(=O)CC(=O)OC(C)Cn2cnc3c2c(=O)n(C)c(=O)n3C)cc1` (configuration not stated) the viability at 200 µM was 82.7%.

These compounds were tested on Candida albicans (assay: Growth inhibition of Candida albicans ATCC 90028 at 0.5 ug/ml incubated for 18 hrs at 35 degC by broth microdilution method relative to control). Details: ATCC 90028, 18 h, read-out: GI.
Assay type: functional
`Cc1ccc(C(=O)CC(=O)OC(C)Cn2cnc3c2c(=O)n(C)c(=O)n3C)cc1` (configuration not stated) showed an inhibition of growth at 0.5 µg/mL of 99.8%.

These compounds were tested on Candida albicans (assay: Fungicidal activity against Candida albicans ATCC 90028 assessed as log reduction in cell viability at 16 ug/ml after 48 hrs at 35 degC). Details: not given.
Assay type: functional
Outline: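 MFC assay on C. albicans ATCC 90028 following M27-A3, at the molar equivalent of 16 µg/mL. CFU of treated cells were compared with CFU of the untreated inoculum. Activity is given as lg R = lg CFU/mL control − lg CFU/mL treated, and lg R ≥3 was defined as fungicidal. Values are means of two independent experiments.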
For `Cc1ccc(C(=O)CC(=O)OC(C)Cn2cnc3c2c(=O)n(C)c(=O)n3C)cc1` (configuration not stated), the “log(activity)” value was 0.5.

The compounds below were run on MCF7 (assay: Antiproliferative activity against human MCF7 cells assessed as cell viability at 100 uM after 72 hrs by MTT assay). Details: MCF7, 72 h, read-out: Activity.
Assay type: functional
Outline: as §1
Work on `Cc1ccc(C(=O)CC(=O)OC(C)Cn2cnc3c2c(=O)n(C)c(=O)n3C)cc1` (configuration not stated) yielded a viability at 100 µM of 86.6%.

The compounds below were run on Candida albicans (assay: Growth inhibition of Candida albicans ATCC 90028 at 16 ug/ml incubated for 18 hrs at 35 degC by broth microdilution method relative to control). Details: ATCC 90028, 18 h, read-out: GI.
Assay type: functional
Compound `Cc1ccc(C(=O)CC(=O)OC(C)Cn2cnc3c2c(=O)n(C)c(=O)n3C)cc1` (configuration not stated) has an inhibition of growth at 16 µg/mL of 100%.

The compounds below were run on Candida albicans (assay: Growth inhibition of Candida albicans ATCC 90028 at 0.125 ug/ml incubated for 18 hrs at 35 degC by broth microdilution method relative to control). Details: ATCC 90028, 18 h, read-out: GI.
Assay type: functional
With `Cc1ccc(C(=O)CC(=O)OC(C)Cn2cnc3c2c(=O)n(C)c(=O)n3C)cc1` (configuration not stated) the inhibition of growth at 0.125 µg/mL was 100%.

The compounds below were run on Candida albicans (assay: Growth inhibition of Candida albicans ATCC 90028 at 0.0313 ug/ml incubated for 18 hrs at 35 degC by broth microdilution method relative to control). Details: ATCC 90028, 18 h, read-out: GI.
Assay type: functional
For `Cc1ccc(C(=O)CC(=O)OC(C)Cn2cnc3c2c(=O)n(C)c(=O)n3C)cc1` (configuration not stated), the inhibition of growth at 0.0313 µg/mL was 100%.

The compounds below were run on Candida albicans (assay: Growth inhibition of Candida albicans ATCC 90028 at 0.25 ug/ml incubated for 18 hrs at 35 degC by broth microdilution method relative to control). Details: ATCC 90028, 18 h, read-out: GI.
Assay type: functional
With `Cc1ccc(C(=O)CC(=O)OC(C)Cn2cnc3c2c(=O)n(C)c(=O)n3C)cc1` (configuration not stated) the inhibition of growth at 0.25 µg/mL was 100%.

These compounds were tested on Candida albicans (assay: Growth inhibition of Candida albicans ATCC 90028 at 0.5 ug/ml incubated for 4 hrs at 35 degC by broth microdilution method relative to control). Details: ATCC 90028, 4 h, read-out: GI.
Assay type: functional
`Cc1ccc(C(=O)CC(=O)OC(C)Cn2cnc3c2c(=O)n(C)c(=O)n3C)cc1` (configuration not stated) showed an inhibition of growth at 0.5 µg/mL of 99.2%.

Each compound was assayed on Candida albicans (assay: Growth inhibition of Candida albicans ATCC 90028 at 8 ug/ml incubated for 48 hrs at 35 degC by broth microdilution method relative to control). Details: ATCC 90028, 48 h, read-out: GI.
Assay type: functional
For `Cc1ccc(C(=O)CC(=O)OC(C)Cn2cnc3c2c(=O)n(C)c(=O)n3C)cc1` (configuration not stated), the inhibition of growth at 8 µg/mL was 99.3%.

What follows are compounds tested on MCF7 (assay: Antiproliferative activity against human MCF7 cells assessed as cell viability at 50 uM after 72 hrs by MTT assay). Details: MCF7, 72 h, read-out: Activity.
Assay type: functional
Outline: as §1
In the case of `Cc1ccc(C(=O)CC(=O)OC(C)Cn2cnc3c2c(=O)n(C)c(=O)n3C)cc1` (configuration not stated), the viability at 50 µM is reported as 82.2%.

These compounds were tested on Candida albicans (assay: Growth inhibition of Candida albicans ATCC 90028 at 0.0625 ug/ml incubated for 4 hrs at 35 degC by broth microdilution method relative to control). Details: ATCC 90028, 4 h, read-out: GI.
Assay type: functional
With `Cc1ccc(C(=O)CC(=O)OC(C)Cn2cnc3c2c(=O)n(C)c(=O)n3C)cc1` (configuration not stated) the inhibition of growth at 0.0625 µg/mL was 99.3%.

The compounds below were run on CCRF-CEM (assay: Antiproliferative activity against human CCRF-CEM cells assessed as cell viability at 25 uM after 72 hrs by MTT assay). Details: read-out: Activity.
Assay type: functional
Outline: as §1
In the case of `Cc1ccc(C(=O)CC(=O)OC(C)Cn2cnc3c2c(=O)n(C)c(=O)n3C)cc1` (configuration not stated), the viability at 25 µM is reported as 89.5%.

What follows are compounds tested on Candida albicans (assay: Growth inhibition of Candida albicans ATCC 90028 at 1 ug/ml incubated for 18 hrs at 35 degC by broth microdilution method relative to control). Details: ATCC 90028, 18 h, read-out: GI.
Assay type: functional
In the case of `Cc1ccc(C(=O)CC(=O)OC(C)Cn2cnc3c2c(=O)n(C)c(=O)n3C)cc1` (configuration not stated), the inhibition of growth at 1 µg/mL is reported as 100%.

These compounds were tested on Candida albicans (assay: Growth inhibition of Candida albicans ATCC 90028 at 4 ug/ml incubated for 18 hrs at 35 degC by broth microdilution method relative to control). Details: ATCC 90028, 18 h, read-out: GI.
Assay type: functional
`Cc1ccc(C(=O)CC(=O)OC(C)Cn2cnc3c2c(=O)n(C)c(=O)n3C)cc1` (configuration not stated) showed an inhibition of growth at 4 µg/mL of 100%.

The compounds below were run on Candida albicans (assay: Growth inhibition of Candida albicans ATCC 90028 at 8 ug/ml incubated for 18 hrs at 35 degC by broth microdilution method relative to control). Details: ATCC 90028, 18 h, read-out: GI.
Assay type: functional
Work on `Cc1ccc(C(=O)CC(=O)OC(C)Cn2cnc3c2c(=O)n(C)c(=O)n3C)cc1` (configuration not stated) yielded an inhibition of growth at 8 µg/mL of 100%.

These compounds were tested on Candida albicans (assay: Growth inhibition of Candida albicans ATCC 90028 at 16 ug/ml incubated for 48 hrs at 35 degC by broth microdilution method relative to control). Details: ATCC 90028, 48 h, read-out: GI.
Assay type: functional
`Cc1ccc(C(=O)CC(=O)OC(C)Cn2cnc3c2c(=O)n(C)c(=O)n3C)cc1` (configuration not stated) was tested, and the inhibition of growth at 16 µg/mL was 99.1%.

These compounds were tested on CCRF-CEM (assay: Antiproliferative activity against human CCRF-CEM cells assessed as cell viability at 200 uM after 72 hrs by MTT assay). Details: read-out: Activity.
Assay type: functional
Outline: as §1
With `Cc1ccc(C(=O)CC(=O)OC(C)Cn2cnc3c2c(=O)n(C)c(=O)n3C)cc1` (configuration not stated) the viability at 200 µM was 31.6%.

What follows are compounds tested on Candida albicans (assay: Growth inhibition of Candida albicans ATCC 90028 at 0.0313 ug/ml incubated for 4 hrs at 35 degC by broth microdilution method relative to control). Details: ATCC 90028, 4 h, read-out: GI.
Assay type: functional
`Cc1ccc(C(=O)CC(=O)OC(C)Cn2cnc3c2c(=O)n(C)c(=O)n3C)cc1` (configuration not stated) showed an inhibition of growth at 0.0313 µg/mL of 99.8%.

These compounds were tested on CCRF-CEM (assay: Antiproliferative activity against human CCRF-CEM cells assessed as cell viability at 100 uM after 72 hrs by MTT assay). Details: read-out: Activity.
Assay type: functional
Outline: as §1
In the case of `Cc1ccc(C(=O)CC(=O)OC(C)Cn2cnc3c2c(=O)n(C)c(=O)n3C)cc1` (configuration not stated), the viability at 100 µM is reported as 67.3%.
